Assay outcomes: PubChem BioAssay, several laboratories
WT yeast gro inh: growth inhibition of WT yeast, mitochondrial fusion screen; mitochondrial fusion phenotypic screen, WT strain; inhibition, % at 10 µM; 190,000 tested, 2.1% active; AID 1362; in the data active = inhibition above about 58%; tested in S. cerevisiae
EBV gp42 block: EBV gp42 inhibition; Q1HVG2; Fluorescence polarization binding assay, mP read-out; inhibition, % (tested at 21.74 µM); 220,000 tested, 0.42% active; AID 1085; in the data active = inhibition above about 50%
Target sequence (Q1HVG2 whole entry, looked up): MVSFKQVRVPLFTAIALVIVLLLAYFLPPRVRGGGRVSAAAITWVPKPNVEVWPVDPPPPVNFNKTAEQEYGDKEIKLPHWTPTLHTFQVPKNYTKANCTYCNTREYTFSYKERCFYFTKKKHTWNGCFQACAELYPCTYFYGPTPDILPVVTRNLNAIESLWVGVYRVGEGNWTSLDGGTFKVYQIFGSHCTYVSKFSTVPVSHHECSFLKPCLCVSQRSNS
NCF1 inh: inhibitors of human p47phox binding | P14598 | p47phox/p22phox peptide binding, fluorescence polarization, 2 h | inhibition, % at 24.7 µM | 220,000 tested, 0.53% active;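 also: 0% = p47phox with labelled peptide and 100% = labelled peptide alone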
14-3-3 Bad inh: disrupts binding of bovine 14-3-3 zeta to phospho-Bad peptide; P63103; inhibition, % at 21.7 µM; 220,000 tested, 0.71% active; TR-FRET 14-3-3zeta/Dy647-pBad peptide displacement, 1 h; AID 781;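 active = inhibition above about 70%, limit read from the data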;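 also: 0% = full 14-3-3 plus peptide FRET controls and 100% = background without 14-3-3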
RBBP9 inhibitor: inhibitors of human serine hydrolase RBBP9; O75884; recombinant RBBP9, FP-Rh probe fluorescence polarization; inhibition, % at 7.94 µM; 220,000 tested, 0.2% active; AID 1515;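 active = inhibition above the campaign mean of all tested compounds plus 3 SD, cut at about 14% in these data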;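 also: plate controls were DMSO wells with RBBP9 for no effect and wells lacking RBBP9 protein for full effect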
Target sequence (O75884 whole entry, looked up): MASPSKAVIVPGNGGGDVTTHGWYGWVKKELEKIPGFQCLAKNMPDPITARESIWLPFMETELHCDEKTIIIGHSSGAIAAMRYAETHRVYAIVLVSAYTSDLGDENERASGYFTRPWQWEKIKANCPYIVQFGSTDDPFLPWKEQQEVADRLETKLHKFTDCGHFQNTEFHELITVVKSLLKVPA
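System: RBBP9 protein | Quantity: 2.5 µM RBBP9 dispensing solution, before mixing | Reagent: FP-Rh probe, 375 nM dispensing solution | Timing: Enzyme-compound preincubation 30 min, then probe labeling 45 min, 25 °C | Measured by: Fluorescence polarization | Read-out: % inhibition | Replication: One well per compound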
eIF4E 4G PPI: blocks eIF4E binding to eIF4G. P63073+Q04637. TR-FRET eIF4E-eIF4GI(517-606) binding, 2 h. inhibition, % at 21.7 µM. 220,000 tested, 0.37% active. AID 782;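 also: 0% = full FRET control wells and 100% = background wells lacking eIF4GI fragment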
* marks the source's active call; other numbers are inactive results. Only some compounds are listed: those with a hit (about 3.7% of all), similar ones and a draw of the others.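 The calls were made as follows, unless noted: active = inhibition above about 30% (limit read from the data); inactive = the rest.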

How did CC(=O)N(CN1C(=O)CCC1=O)c1ccc(Cl)c(Cl)c1 do in these assays?
WT yeast gro inh: 9; EBV gp42 block: -9; NCF1 inh: -2; 14-3-3 Bad inh: 82*; RBBP9 inhibitor: 6; eIF4E 4G PPI: -3

How did Cc1cccc(NC2=Nc3ccccc3N3C2=Nc2c(c(C)nn2-c2ccccc2)C3c2ccc(O)c(O)c2)c1 (configuration not stated) do in these assays?
WT yeast gro inh: 19; EBV gp42 block: 32; NCF1 inh: -14; 14-3-3 Bad inh: 18; RBBP9 inhibitor: -14; eIF4E 4G PPI: 11

What do the screens show for `COc1ccccc1CNc1ncnc2nc[nH]c12`?
WT yeast gro inh: -23; EBV gp42 block: -12; NCF1 inh: -4; 14-3-3 Bad inh: 0; RBBP9 inhibitor: -8; eIF4E 4G PPI: 4

Results for O=C(OCc1nnc(-c2ccc(Br)cc2)o1)c1cncc(Br)c1 ?
WT yeast gro inh: 10; EBV gp42 block: -9; NCF1 inh: -4; 14-3-3 Bad inh: 0; RBBP9 inhibitor: 9; eIF4E 4G PPI: 1

What do the screens show for `COC(=O)c1ccc(/C=C(\C#N)c2nc3ccccc3s2)cc1`?
WT yeast gro inh: 84*; EBV gp42 block: -14; NCF1 inh: 10; 14-3-3 Bad inh: 41; RBBP9 inhibitor: -13; eIF4E 4G PPI: 4

Results for CC(C)(C)Nc1nc2ccc([N+](=O)[O-])cc2o1 ?
EBV gp42 block: 1; NCF1 inh: -5; 14-3-3 Bad inh: -6; RBBP9 inhibitor: -9; eIF4E 4G PPI: 0

What do the screens show for `O=C(Nc1cccc(F)c1)c1ccc(-c2ccccc2C(F)(F)F)o1`?
WT yeast gro inh: 53; EBV gp42 block: -17; NCF1 inh: -12; 14-3-3 Bad inh: 47; RBBP9 inhibitor: -14; eIF4E 4G PPI: 7

Results for N#C/C(=C/c1ccc(-c2ccccc2)o1)c1nc(-c2cccs2)cs1 ?
WT yeast gro inh: 3; EBV gp42 block: 99*; NCF1 inh: -13; 14-3-3 Bad inh: -5; RBBP9 inhibitor: -10; eIF4E 4G PPI: 1

Results for CCOc1ccc(NC(=O)c2ccc(F)c(S(=O)(=O)N3CCN(c4ccccn4)CC3)c2)cc1 ?
WT yeast gro inh: -34; EBV gp42 block: -12; NCF1 inh: -5; 14-3-3 Bad inh: 75*; RBBP9 inhibitor: -11; eIF4E 4G PPI: 2

How did COc1ccc(OC)c(N/C(=N/C(=S)Nc2ccccc2)Nc2nc(C)cc(C)n2)c1 do in these assays?
EBV gp42 block: -13; NCF1 inh: -17; 14-3-3 Bad inh: -3; RBBP9 inhibitor: 2; eIF4E 4G PPI: 5

What do the screens show for `O=C(Oc1ccc(C(=S)N2CCCCC2)cc1)c1ccccc1`?
WT yeast gro inh: 38; EBV gp42 block: -16; NCF1 inh: 5; 14-3-3 Bad inh: -6; RBBP9 inhibitor: 2; eIF4E 4G PPI: 0

What do the screens show for `CCN(CC)C(=O)C1CCCN(Cc2ccccc2)C1` (configuration not stated)?
WT yeast gro inh: 3; EBV gp42 block: -13; NCF1 inh: 2; 14-3-3 Bad inh: 80*; RBBP9 inhibitor: -5; eIF4E 4G PPI: -8

What do the screens show for `CC(NCc1ccc(N(C)C)cc1)C1CC2CCC1C2` (configuration not stated)?
WT yeast gro inh: 4; EBV gp42 block: -11; NCF1 inh: 1; 14-3-3 Bad inh: 78*; RBBP9 inhibitor: 2; eIF4E 4G PPI: 5

What do the screens show for `O=C(Nc1ccc(CN2CCOCC2)cc1)c1ccc(-c2ccc(Cl)cc2Cl)o1`?
WT yeast gro inh: 83; EBV gp42 block: -28; NCF1 inh: -50; 14-3-3 Bad inh: -7; RBBP9 inhibitor: -19; eIF4E 4G PPI: 95*

How did COc1cccc(C(=O)O/N=C(\N)Cc2ccc(Cl)cc2)c1 do in these assays?
WT yeast gro inh: 68*; EBV gp42 block: -4; NCF1 inh: -11; 14-3-3 Bad inh: -7; RBBP9 inhibitor: 2; eIF4E 4G PPI: 5

Results for CC(C)N=c1c([N+](=O)[O-])nn(C)n1O ?
WT yeast gro inh: 1; EBV gp42 block: 0; NCF1 inh: -6; 14-3-3 Bad inh: -6; RBBP9 inhibitor: -3; eIF4E 4G PPI: 4

How did CC(=O)Nc1ccc(S(=O)(=O)NCc2ccc(C(=O)NCc3ccc4c(c3)OCO4)cc2)cc1 do in these assays?
WT yeast gro inh: -21; EBV gp42 block: -14; NCF1 inh: -10; 14-3-3 Bad inh: 5; RBBP9 inhibitor: -8; eIF4E 4G PPI: -10
